81 molecules from ChEMBL document CHEMBL3228033, “Cyclic amidine inhibitors of indolamine N-methyltransferase” (J Med Chem, 1979) can be followed below.

Test [1] addresses Indolethylamine N-methyltransferase (Homo sapiens, UniProt O95050). Description: Inhibition of human lung INMT using N-methyltryptamine as substrate after 90 mins by liquid scintillation counting in presence of S-methyl-[14C]adenosylmethionine.
In test [2] the target is Indolethylamine N-methyltransferase (Oryctolagus cuniculus, UniProt O97972). Description: Inhibition of New Zealand white rabbit lung INMT using N-methyltryptamine as substrate after 60 to 90 mins by liquid scintillation counting in presence of S-methyl-[14C]adenosylmethionine. An outline of the steps: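 Enzyme from male rabbit lung: homogenate in 0.15 M KCl with 10^-4 M DTT and EDTA, 50 000 g supernatant, 40-60% ammonium sulfate fraction dialysed (some runs further Sephadex G-150 purified). Incubation in potassium phosphate pH 7.9 with N-methyltryptamine and S-[methyl-14C]adenosylmethionine, test compound in water or 5% DMSO, 37 °C. Stopped with borate pH 10; 14C-DMT extracted into isoamyl alcohol.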

The test system of test [3] is Oryctolagus cuniculus. Description: In vivo inhibition of New Zealand white rabbit lung INMT at 0.5 %, po in drinking water for 5 days. The format is functional. An outline of the steps:
(§1)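 Male NZW rabbits, three per group, received compound in drinking water (pH 7) throughout, with water for controls. Afterwards decapitated and bled out. Crude lung INMT (54 000g supernatant) assayed by the standard in vitro [14C]SAM/NMT method. Activity taken as cpm/mg protein after 1 h at 37 °C, read in the toluene-isoamyl alcohol phase. Means ± SEM.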

For test [4], the system named is Oryctolagus cuniculus. Description: In vivo inhibition of New Zealand white rabbit INMT-mediated [14C]NMT to [14C]DMT conversion in brain at 0.5 %, po in drinking water for 5 days. The format is functional. Summed up: (§2)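 Male NZW rabbits (400-500 g), three per group, given 0.5% (v/v) in drinking water for 5 days; controls water. Day 5: pheniprazine 5 mg/kg iv, then 6 h later 25 µCi (0.5 mg) [14C]NMT iv. After 5 min, decapitation; lung and brain frozen in liquid nitrogen. [14C]DMT counted as cpm/g tissue. Values are means of three animals, with Student's t test.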

The test system of test [5] is Oryctolagus cuniculus. Description: In vivo inhibition of New Zealand white rabbit INMT-mediated [14C]NMT to [14C]DMT conversion in lung at 0.5 %, po in drinking water for 5 days. The format is functional. An outline of the steps: as §2
For test [6], the system named is Oryctolagus cuniculus. Description: In vivo inhibition of New Zealand white rabbit lung INMT at 0.02 %, po in drinking water for 12 days. The format is functional. Summed up: as §1

pIC50: −log10 of the molar value.

Indolethylamine N-methyltransferase (Homo sapiens, UniProt O95050), sequence (O95050 whole entry): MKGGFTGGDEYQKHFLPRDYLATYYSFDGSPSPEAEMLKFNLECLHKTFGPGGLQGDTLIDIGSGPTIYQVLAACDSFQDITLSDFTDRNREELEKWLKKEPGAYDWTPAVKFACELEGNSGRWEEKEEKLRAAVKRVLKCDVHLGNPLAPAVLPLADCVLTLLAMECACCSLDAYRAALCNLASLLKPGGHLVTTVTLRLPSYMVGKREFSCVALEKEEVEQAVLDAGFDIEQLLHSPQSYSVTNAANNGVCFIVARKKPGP
Indolethylamine N-methyltransferase (Oryctolagus cuniculus, UniProt O97972), sequence (O97972 whole entry): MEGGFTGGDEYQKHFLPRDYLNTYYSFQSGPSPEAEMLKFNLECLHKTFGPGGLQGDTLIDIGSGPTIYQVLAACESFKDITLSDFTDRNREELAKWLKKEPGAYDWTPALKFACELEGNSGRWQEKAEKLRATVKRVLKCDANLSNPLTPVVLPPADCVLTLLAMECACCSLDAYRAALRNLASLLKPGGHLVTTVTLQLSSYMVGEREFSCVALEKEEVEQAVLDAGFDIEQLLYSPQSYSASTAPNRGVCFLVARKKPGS

The term pIC50 denotes −log10 of the IC50, conventionally taken in molar units. For `C1CCC2=NCCCN2CC1`, the pIC50 in test [1] is 4.59; in test [2], 5.10.

Take `CC(C)CN1CCCC1=N`: the pIC50 in test [2] was 4.71.

For the molecule `C1CN=C2CCCN2C1`, the pIC50 in test [2] was 5.78.

As for `C1CCN2CCCC2=NC1`, the pIC50 in test [1] was 3.07; in test [2], 4.13.

Consider `C1CCN2CCCN=C2C1`, for which the negative logarithm of the IC50 (pIC50) in test [2] was 6.15.

For the molecule `CC1CC2=NCCCN2C1` (stereo not drawn), in test [2], the negative-log IC50 (pIC50) is 5.15.

`CC1CCC2=NCCCN21` (stereo not drawn): the pIC50 in test [2] is 4.88.

`C(=C1/CCC2=NCCCN21)/c1ccccc1`: the negative-log IC50 (pIC50) in test [2] is 4.43.

`C=C1CN=C2CCCN2C1`: in test [2], the pIC50 was 4.36.

Consider `ClC1CCCN2CCN=C12` (stereo not drawn), for which the pIC50 in test [2] was 4.28.

Regarding `C1CC2=NCCN2C1`, in test [2], the pIC50 is 7.40.

Turning to `CC1CC2=NCCN2C1` (stereo not drawn), in test [2], the negative logarithm of the IC50 (pIC50) is 5.42.

As for `CC1(C)CC2=NCCN2C1`, in test [2], the negative-log IC50 (pIC50) is 4.27.

As to `CC1CCC2=NCCN21` (stereo not drawn), the pIC50 in test [2] is 5.03.

`C1CCC2(CC1)CCC1=NCCN12`: in test [2], the pIC50 is 3.85.

As for `c1ccc(C2CC3=NCCN3C2)cc1` (stereo not drawn), in test [2], the negative logarithm of the IC50 (pIC50) was below 3.48.

Consider `c1ccc(C2(c3ccccc3)CC3=NCCN3C2)cc1`, for which the negative logarithm of the IC50 (pIC50) in test [2] was below 3.48.

With `c1cn2c(n1)CCC2`, the pIC50 in test [2] was 4.08.

In the case of `c1ccc2c(c1)CN1CCN=C21`, in test [2], the pIC50 is below 3.48.

For `c1ccc2c(c1)CC1C2CC2=NCCN21` (stereo not drawn), the pIC50 in test [2] is 4.79.

Regarding `C1CN2C(=N1)C1CC3CC(C1)CC2C3`, the negative-log IC50 (pIC50) in test [2] is below 3.48.

Consider `C1CCN2CCN=C2C1`, for which the negative-log IC50 (pIC50) in test [2] was 6.77.

For the molecule `C1CN2CCOCC2=N1`, in test [2], the pIC50 is 4.86.

As to `C1CN2CCSCC2=N1.O=C(O)/C=C/C(=O)O`, the “inhibition (INH)” value in test [3] is 75%; in test [4] it was 57%; in test [5] it was 64%. For the same molecule, the pIC50 in test [2] is 6.30.

Turning to `CC1CN2CCN=C2CS1` (stereo not drawn), the pIC50 in test [2] was 4.52.

In the case of `[O-][S+]1CCN2CCN=C2C1` (stereo not drawn), in test [2], the pIC50 was 5.44.

Consider `C1=CN2CCN=C2CS1`, for which, in test [2], the negative logarithm of the IC50 (pIC50) was 4.74.

Take `CC1=CSCC2=NCCN12`: the pIC50 in test [2] is 4.34.

`c1ccc2c(c1)SCC1=NCCN12`: in test [2], the negative logarithm of the IC50 (pIC50) is below 3.48.

In the case of `CN1CCSC1=N.I`, in test [6], the “inhibition (INH)” value is on record as 76%. Moreover, the pIC50 in test [2] was 6.10.

With `C/N=C1\SCCN1C`, in test [2], the pIC50 is 5.09.

With `CCN1CCSC1=N`, the negative logarithm of the IC50 (pIC50) in test [2] was 6.70.

As to `C/N=C1/NCCS1`, in test [2], the pIC50 was 5.11.

`CCCN1CCSC1=N`: the negative logarithm of the IC50 (pIC50) in test [2] is 5.00.

For `C=CCN1CCSC1=N`, in test [2], the pIC50 was 5.15.

Regarding `C#CCN1CCSC1=N`, the pIC50 in test [2] was 4.86.

Regarding `CNN1CCSC1=N`, the pIC50 in test [2] is 5.82.

`CC1CN(C)C(=N)S1` (stereo not drawn): in test [2], the pIC50 is 5.10.

On to `Cn1ccsc1=N`, for which the pIC50 in test [2] is 5.70.

As for `Cn1cc(C(F)(F)F)sc1=N`, the negative logarithm of the IC50 (pIC50) in test [1] was below 4.06; in test [2] it was below 4.05.

Regarding `C/N=c1\ccsn1C`, the negative logarithm of the IC50 (pIC50) in test [2] is 5.16.

For `C/N=c1\cnsn1C`, the pIC50 in test [2] is 5.28.

As for `CN1CCOC1=N`, the pIC50 in test [2] was 4.40.

Turning to `C/N=C1\CCCN1`, the negative-log IC50 (pIC50) in test [2] was 4.57.

Take `CN1CCCC1=N`: the pIC50 in test [2] is 5.82.

As to `CCN1CCCC1=N`, in test [2], the pIC50 was 5.80.

Consider `N=C1CCCN1C1CC1`, for which the negative-log IC50 (pIC50) in test [2] was 4.17.

On to `CCOC(CN1CCCC1=N)OCC`, for which the pIC50 in test [2] is below 3.97.

Turning to `N=C1CCCN1CCc1ccccc1`, the pIC50 in test [2] was 2.43.

As to `CN1CCC/C1=N\CC(F)(F)F`, the pIC50 in test [2] was below 4.03.

For the molecule `C/N=C1\CCCN1C`, the pIC50 in test [2] was 4.51.

For the molecule `CN1CCC/C1=N\C1CC1`, the negative-log IC50 (pIC50) in test [2] was below 4.99.

For the molecule `CN1CCSCC1=N`, the pIC50 in test [2] was 5.20.

As to `CN1CCCSC1=N`, in test [2], the pIC50 was 5.70.

In the case of `CCN1CCCSC1=N`, the pIC50 in test [2] was 5.74.

Take `CN1C=CSCC1=N`: the pIC50 in test [2] is 5.52.

`C/N=C1\CSC=CN1C`: the negative logarithm of the IC50 (pIC50) in test [2] was 5.01.

As to `CN1C=CCSC1=N`, in test [2], the pIC50 was 5.70.

`Cn1ccccc1=N`: in test [2], the pIC50 was 5.80.

For `C=CCn1ccccc1=N`, the negative-log IC50 (pIC50) in test [2] was 5.80.

As for `N=c1ccccn1CC(F)(F)F`, the negative-log IC50 (pIC50) in test [2] is below 5.01.

Take `Cn1cccc/c1=N\CC(F)(F)F`: the negative logarithm of the IC50 (pIC50) in test [2] is below 5.04.

Turning to `Cn1cccc/c1=N\CCO`, the negative logarithm of the IC50 (pIC50) in test [2] is below 5.05.

Take `Cn1cccc/c1=N\C1CC1`: the pIC50 in test [2] is below 5.00.

As to `Cn1cccc(C#N)c1=N`, in test [2], the negative-log IC50 (pIC50) was 3.75.

In the case of `Cc1ccn(C)c(=N)c1`, the pIC50 in test [2] is 5.55.

For `Cn1cc(F)ccc1=N`, the pIC50 in test [2] was 4.16.

On to `Cn1c(F)cccc1=N`, for which, in test [2], the pIC50 is 5.28.

Regarding `C/N=c1\cccc(F)n1C`, in test [2], the negative-log IC50 (pIC50) was 4.13.

For `Cn1c(N)cccc1=N`, in test [2], the pIC50 is 5.21.

Take `C/N=c1\cccc(NC)n1C`: the negative logarithm of the IC50 (pIC50) in test [2] is 4.88.

As for `CCOc1cccc(=N)n1C`, the pIC50 in test [2] is below 4.99.

For the molecule `CN1CCC=CC1=N`, the pIC50 in test [2] is 6.05.

As to `Cn1ccncc1=N`, the pIC50 in test [2] was below 2.28.

For the molecule `N#CCn1ccc(=N)cc1`, the pIC50 in test [2] was below 3.83.

Regarding `C[n+]1ccccc1CC#N`, the negative-log IC50 (pIC50) in test [2] is below 4.93.

Consider `Cc1cc(=N)sn1C`, for which, in test [2], the pIC50 is 4.71.

For the molecule `Cn1ccc(=N)cc1`, the pIC50 in test [2] is 5.21.

In the case of `C[N+]1=C2CCCN2CCC1`, in test [2], the pIC50 is 4.41.

In the case of `N=C1SCCN1Cc1ccncc1`, the negative logarithm of the IC50 (pIC50) in test [2] was below 5.16.

Take `NC1=NCCC1`: the negative logarithm of the IC50 (pIC50) in test [2] was 4.47.
